Experimental data from ChEMBL document CHEMBL6109036, “Azo derivatives of monoterpenes as anti-Helicobacter pylori agents: from synthesis to structure-based target investigation” (RSC Med Chem, 2025).
In brackets after ≈: the same amount, converted by molar mass.

Legend:
Assay type in all cases: functional
[1] = test system: Helicobacter pylori; test: Anti-bacterial activity against Helicobacter pylori Clinical isolate F1 measured after 72 hrs incubation by modified broth dilution method
[2] = test system: Helicobacter pylori; test: Bactericidal activity against Helicobacter pylori Clinical isolate F1 measured after 72 hrs of incubation under microaerophilic conditions by modified broth dilution method; settings: read-out: MBC99.9
Summary of the method: (§1)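 H. pylori (NCTC 11637, F1, 23, F4). Wells with no visible growth in the MIC assay spotted (10 μL) onto Skirrow agar. Plates incubated 72 h at 37 °C, microaerophilic, 100% humidity. MBC = concentration killing 99.9% of the initial inoculum. Triplicate, on at least three different days.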

[3] = test system: Helicobacter pylori; test: Anti-bacterial activity against Helicobacter pylori Clinical isolate 23 measured after 72 hrs incubation by modified broth dilution method
[4] = test system: Helicobacter pylori; test: Bactericidal activity against Helicobacter pylori Clinical isolate 23 measured after 72 hrs of incubation under microaerophilic conditions by modified broth dilution method; settings: read-out: MBC99.9; summary of the method: as §1
[5] = test system: Helicobacter pylori; test: Anti-bacterial activity against Helicobacter pylori NCTC 11637 measured after 72 hrs incubation by modified broth dilution method
[6] = test system: Helicobacter pylori; test: Bactericidal activity against Helicobacter pylori NCTC 11637 measured after 72 hrs of incubation under microaerophilic conditions by modified broth dilution method; settings: read-out: MBC99.9; summary of the method: as §1
[7] = test system: Helicobacter pylori; test: Anti-bacterial activity against Helicobacter pylori Clinical isolate F4 measured after 72 hrs incubation by modified broth dilution method
[8] = test system: Helicobacter pylori; test: Bactericidal against Helicobacter pylori Clinical isolate F4 measured after 72 hrs of incubation under microaerophilic conditions by modified broth dilution method; settings: read-out: MBC99.9; summary of the method: as §1
[9] = test system: Helicobacter pylori; test: Anti-bacterial activity against Helicobacter pylori measured after 72 hrs incubation by modified broth dilution method
[10] = test system: Helicobacter pylori; test: Bactericidal against Helicobacter pylori measured after 72 hrs of incubation under microaerophilic conditions by modified broth dilution method
Summary of the method: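 Wells with no visible growth in the MIC assay spotted (10 μL) onto Skirrow agar. Plates incubated 72 h at 37 °C, microaerophilic, 100% humidity. Triplicate, on at least three different days.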

| SMILES | MIC [1] | MBC [2] | MIC [3] | MBC [4] | MIC [5] | MBC [6] | MIC [7] | MBC [8] | MIC50 [9] | MIC90 [9] | MBC90 [10] |
| --- | --- | --- | --- | --- | --- | --- | --- | --- | --- | --- | --- |
| C=CCc1cc(/N=N/c2ccc(Cl)cc2Cl)c(O)c(OC)c1 | > 128 µg/mL | > 128 µg/mL | > 128 µg/mL | > 128 µg/mL | 128 µg/mL (≈ 380 µM) | 128 µg/mL (≈ 380 µM) | > 128 µg/mL | > 128 µg/mL | > 128 µg/mL | > 128 µg/mL | >128 µg/mL |
| COc1cc(C=O)cc(/N=N/c2ccc(C#N)cc2)c1O | 4 µg/mL (≈ 14.2 µM) | 4 µg/mL (≈ 14.2 µM) | 8 µg/mL (≈ 28.4 µM) | 8 µg/mL (≈ 28.4 µM) | 8 µg/mL (≈ 28.4 µM) | 16 µg/mL (≈ 56.9 µM) | 8 µg/mL (≈ 28.4 µM) | 8 µg/mL (≈ 28.4 µM) | 8 µg/mL (≈ 28.4 µM) | 8 µg/mL (≈ 28.4 µM) | 16 µg/mL (≈ 56.9 µM) |
| COc1cc(C=O)cc(/N=N/c2ccccc2Cl)c1O | 16 µg/mL (≈ 55 µM) | 16 µg/mL (≈ 55 µM) | 64 µg/mL (≈ 220 µM) | 64 µg/mL (≈ 220 µM) | 64 µg/mL (≈ 220 µM) | 64 µg/mL (≈ 220 µM) | 64 µg/mL (≈ 220 µM) | 64 µg/mL (≈ 220 µM) | 64 µg/mL (≈ 220 µM) | 64 µg/mL (≈ 220 µM) | 64 µg/mL (≈ 220 µM) |
| C=CCc1cc(/N=N/c2ccc([N+](=O)[O-])cc2)c(O)c(OC)c1 | 64 µg/mL (≈ 204 µM) | 64 µg/mL (≈ 204 µM) | 128 µg/mL (≈ 409 µM) | 128 µg/mL (≈ 409 µM) | 64 µg/mL (≈ 204 µM) | 64 µg/mL (≈ 204 µM) | 64 µg/mL (≈ 204 µM) | 128 µg/mL (≈ 409 µM) | 64 µg/mL (≈ 204 µM) | 128 µg/mL (≈ 409 µM) | 128 µg/mL (≈ 409 µM) |
| COc1ccc(/N=N/c2cc(C)c(O)c(/N=N/c3ccc(OC)cc3)c2C(C)C)cc1 | > 128 µg/mL | > 128 µg/mL | > 128 µg/mL | > 128 µg/mL | > 128 µg/mL | > 128 µg/mL | > 128 µg/mL | > 128 µg/mL | > 128 µg/mL | > 128 µg/mL | >128 µg/mL |
| Cc1cc(/N=N/c2ccccc2Cl)c(C(C)C)cc1O | 4 µg/mL (≈ 13.9 µM) | 4 µg/mL (≈ 13.9 µM) | 4 µg/mL (≈ 13.9 µM) | 4 µg/mL (≈ 13.9 µM) | 4 µg/mL (≈ 13.9 µM) | 4 µg/mL (≈ 13.9 µM) | 2 µg/mL (≈ 6.93 µM) | 2 µg/mL (≈ 6.93 µM) | 4 µg/mL (≈ 13.9 µM) | 4 µg/mL (≈ 13.9 µM) | 4 µg/mL (≈ 13.9 µM) |
| COc1ccc(/N=N/c2cc(C)c(O)cc2C(C)C)cc1 | 4 µg/mL (≈ 14.1 µM) | 4 µg/mL (≈ 14.1 µM) | 8 µg/mL (≈ 28.1 µM) | 8 µg/mL (≈ 28.1 µM) | 8 µg/mL (≈ 28.1 µM) | 8 µg/mL (≈ 28.1 µM) | 4 µg/mL (≈ 14.1 µM) | 4 µg/mL (≈ 14.1 µM) | 4 µg/mL (≈ 14.1 µM) | 8 µg/mL (≈ 28.1 µM) | 8 µg/mL (≈ 28.1 µM) |
| COc1cc(C=O)cc(/N=N/c2ccc(Br)cc2)c1O | 8 µg/mL (≈ 23.9 µM) | 8 µg/mL (≈ 23.9 µM) | 32 µg/mL (≈ 95.5 µM) | 32 µg/mL (≈ 95.5 µM) | 16 µg/mL (≈ 47.7 µM) | 16 µg/mL (≈ 47.7 µM) | 16 µg/mL (≈ 47.7 µM) | 16 µg/mL (≈ 47.7 µM) | 16 µg/mL (≈ 47.7 µM) | 32 µg/mL (≈ 95.5 µM) | 32 µg/mL (≈ 95.5 µM) |
| Cc1ccccc1/N=N/c1cc(C(C)C)c(O)c(/N=N/c2ccccc2C)c1C | 128 µg/mL (≈ 331 µM) | > 128 µg/mL | 128 µg/mL (≈ 331 µM) | > 128 µg/mL | > 128 µg/mL | > 128 µg/mL | 128 µg/mL (≈ 331 µM) | > 128 µg/mL | 128 µg/mL (≈ 331 µM) | > 128 µg/mL | >128 µg/mL |
| C=CCc1cc(/N=N/c2ccc3c(c2)OCO3)c(O)c(OC)c1 | > 128 µg/mL | > 128 µg/mL | > 128 µg/mL | > 128 µg/mL | 128 µg/mL (≈ 410 µM) | 128 µg/mL (≈ 410 µM) | > 128 µg/mL | > 128 µg/mL | > 128 µg/mL | > 128 µg/mL | >128 µg/mL |
| Cc1ccccc1/N=N/c1cc(C(C)C)c(O)cc1C | 4 µg/mL (≈ 14.9 µM) | 4 µg/mL (≈ 14.9 µM) | 8 µg/mL (≈ 29.8 µM) | 8 µg/mL (≈ 29.8 µM) | 4 µg/mL (≈ 14.9 µM) | 4 µg/mL (≈ 14.9 µM) | 4 µg/mL (≈ 14.9 µM) | 4 µg/mL (≈ 14.9 µM) | 4 µg/mL (≈ 14.9 µM) | 8 µg/mL (≈ 29.8 µM) | 8 µg/mL (≈ 29.8 µM) |
| COc1cc(C=O)cc(/N=N/c2cccc(Cl)c2)c1O | 128 µg/mL (≈ 440 µM) | 128 µg/mL (≈ 440 µM) | 128 µg/mL (≈ 440 µM) | 128 µg/mL (≈ 440 µM) | 128 µg/mL (≈ 440 µM) | > 128 µg/mL | 128 µg/mL (≈ 440 µM) | 128 µg/mL (≈ 440 µM) | 128 µg/mL (≈ 440 µM) | > 128 µg/mL | >128 µg/mL |
| COc1ccc(/N=N/c2cc(C=O)cc(OC)c2O)cc1 | 64 µg/mL (≈ 224 µM) | 128 µg/mL (≈ 447 µM) | > 128 µg/mL | > 128 µg/mL | > 128 µg/mL | > 128 µg/mL | > 128 µg/mL | > 128 µg/mL | > 128 µg/mL | > 128 µg/mL | >128 µg/mL |
| COc1cc(C=O)cc(/N=N/c2ccc(Cl)c(Cl)c2)c1O | 64 µg/mL (≈ 197 µM) | 64 µg/mL (≈ 197 µM) | 64 µg/mL (≈ 197 µM) | 128 µg/mL (≈ 394 µM) | 128 µg/mL (≈ 394 µM) | 128 µg/mL (≈ 394 µM) | 128 µg/mL (≈ 394 µM) | 128 µg/mL (≈ 394 µM) | 64 µg/mL (≈ 197 µM) | 128 µg/mL (≈ 394 µM) | 128 µg/mL (≈ 394 µM) |
| Cc1cc(/N=N/c2ccccc2Cl)c(C(C)C)c(/N=N/c2ccccc2Cl)c1O | 64 µg/mL (≈ 150 µM) | > 128 µg/mL | 128 µg/mL (≈ 300 µM) | > 128 µg/mL | 128 µg/mL (≈ 300 µM) | 128 µg/mL (≈ 300 µM) | 128 µg/mL (≈ 300 µM) | > 128 µg/mL | 128 µg/mL (≈ 300 µM) | 128 µg/mL (≈ 300 µM) | >128 µg/mL |
| COc1cc(C=O)cc(/N=N/c2ccc(C)cc2)c1O | 2 µg/mL (≈ 7.4 µM) | 2 µg/mL (≈ 7.4 µM) | 8 µg/mL (≈ 29.6 µM) | 8 µg/mL (≈ 29.6 µM) | 4 µg/mL (≈ 14.8 µM) | 4 µg/mL (≈ 14.8 µM) | 8 µg/mL (≈ 29.6 µM) | 8 µg/mL (≈ 29.6 µM) | 4 µg/mL (≈ 14.8 µM) | 8 µg/mL (≈ 29.6 µM) | 8 µg/mL (≈ 29.6 µM) |
| C=CCc1cc(/N=N/c2cccc3ccccc23)c(O)c(OC)c1 | > 128 µg/mL | > 128 µg/mL | > 128 µg/mL | > 128 µg/mL | 128 µg/mL (≈ 402 µM) | 128 µg/mL (≈ 402 µM) | > 128 µg/mL | > 128 µg/mL | > 128 µg/mL | > 128 µg/mL | >128 µg/mL |
| Cc1cc(/N=N/c2ccc(Br)cc2)c(C(C)C)c(/N=N/c2ccc(Br)cc2)c1O | > 128 µg/mL | > 128 µg/mL | > 128 µg/mL | > 128 µg/mL | 128 µg/mL (≈ 248 µM) | 128 µg/mL (≈ 248 µM) | > 128 µg/mL | > 128 µg/mL | > 128 µg/mL | > 128 µg/mL | >128 µg/mL |
| COc1cc(C=O)cc(/N=N/c2cccc([N+](=O)[O-])c2)c1O | 16 µg/mL (≈ 53.1 µM) | 16 µg/mL (≈ 53.1 µM) | 8 µg/mL (≈ 26.6 µM) | 8 µg/mL (≈ 26.6 µM) | 8 µg/mL (≈ 26.6 µM) | 8 µg/mL (≈ 26.6 µM) | 8 µg/mL (≈ 26.6 µM) | 16 µg/mL (≈ 53.1 µM) | 8 µg/mL (≈ 26.6 µM) | 16 µg/mL (≈ 53.1 µM) | 16 µg/mL (≈ 53.1 µM) |
